Common to all, as to type: functional
The test system of one test is Erwinia. Put plainly: Antibacterial activity against Erwinia aroideae at 50 mg/L after 24 hrs by agar well diffusion method. The following applies: read-out: DIZ. Put shortly: (§1)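 Bacteria plated as 0.8 mL of 24-h-old inoculum mixed into 60 mL sterile molten agar cooled to 45 °C, poured into three dishes. Wells bored with centres at least 24 mm apart. Test sample at 50 mg/L in DMSO added to wells. DMSO served as negative control and agricultural streptomycin sulfate as positive control. Read-out was inhibition zone diameter (mm).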
A general note: Agar diffusion results depend on both activity and mobility in agar.

The next test has as its system Xanthomonas oryzae. Put plainly: Antibacterial activity against Xanthomonas oryzae at 50 mg/L after 24 hrs by agar well diffusion method. The following applies: read-out: DIZ.
For the next test, the system named is Xanthomonas axonopodis. Put plainly: Antibacterial activity against Xanthomonas axonopodis at 50 mg/L after 24 hrs by agar well diffusion method. The settings on record: read-out: DIZ. Put shortly:
as §1

The next test deals with Bacillus subtilis. As to the kind of experiment: Antibacterial activity against Bacillus subtilis at 50 mg/L after 24 hrs by agar well diffusion method. The settings on record: read-out: DIZ. Put shortly:
as §1

For the next test, the system named is Rhizoctonia solani. As to the kind of experiment: Antifungal activity against Rhizoctonia solani at 200 mg/L by plate growth rate method. The following applies: read-out: GI. Put shortly: (§2)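 Compound dissolved in DMSO and mixed into molten PDA at 45 °C at 200 mg/L, then plates allowed to set. A 5 mm mycelial agar disc was placed at the centre. Plates were incubated at 28 °C in the dark until the untreated control covered the plate. Colony diameters were measured and growth inhibition calculated by Abbott's formula. Each compound was tested three times.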

The test system of another test is Cytospora mali. Put plainly: Antifungal activity against Valsa mali at 200 mg/L by plate growth rate method. The settings on record: read-out: GI. Put shortly: as §2
The subject of another test is Fusarium graminearum. As to the kind of experiment: Antifungal activity against Gibberella zeae at 200 mg/L by plate growth rate method. The settings on record: read-out: GI. Put shortly:
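Plate growth rate method: compound dissolved in DMSO, mixed into sterile PDA at 45 °C to 200 mg/L, plates poured. A 5 mm mycelium agar disc placed centrally; incubated at 28 °C in the dark until the untreated control covered the plate. Colony diameters measured; growth inhibition computed by Abbott's formula. Each compound tested three times.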

The next test has as its system Ralstonia solanacearum. Put plainly: Antibacterial activity against Ralstonia solanacearum at 50 mg/L after 24 hrs by agar well diffusion method. The following applies: read-out: DIZ.

As for `CCn1cc(C(=O)O)c(=O)c2cc(F)c(N3CCN(C(=O)/C=C/c4ccccc4)CC3)cc21`, the zone of inhibition at 50 µg/mL in the test with Erwinia stood at 10.8 mm; in the test on Xanthomonas oryzae, 11.7 mm; in the test on Xanthomonas axonopodis it was 12.1 mm; in the test on Bacillus subtilis it was 15.2 mm; in the test on Ralstonia solanacearum, 4.64 mm. Besides, the inhibition of growth at 200 µg/mL worked out at 29% in the test with Rhizoctonia solani, 9% in the test on Cytospora mali and 5% in the test on Fusarium graminearum.
As for `CCn1cc(C(=O)O)c(=O)c2cc(F)c(N3CCN(C(=O)c4cccnc4)CC3)cc21`, the zone of inhibition at 50 µg/mL with Erwinia turned out to be 9.19 mm; with Xanthomonas oryzae it was 7.94 mm; in the test with Xanthomonas axonopodis, 6.58 mm; in the test on Bacillus subtilis it was 8.74 mm; in the test on Ralstonia solanacearum it was 1.06 mm. Also, the inhibition of growth at 200 µg/mL in the test with Rhizoctonia solani amounted to 12%; in the test with Cytospora mali, 17%; with Fusarium graminearum, 11%.
Turning to `CCn1cc(C(=O)O)c(=O)c2cc(F)c(N3CCN(C(=O)c4ccccc4)CC3)cc21`, the zone of inhibition at 50 µg/mL stood at 17.9 mm with Erwinia; 22.7 mm in the test on Xanthomonas oryzae; 15.8 mm in the test on Xanthomonas axonopodis; 20.7 mm in the test with Bacillus subtilis; 5.92 mm in the test with Ralstonia solanacearum. For the same compound, the inhibition of growth at 200 µg/mL turned out to be 25% with Rhizoctonia solani, 42% in the test with Cytospora mali and 23% in the test with Fusarium graminearum.
As to `CCn1cc(C(=O)O)c(=O)c2cc(F)c(N3CCNCC3)cc21` [NORFLOXACIN], the zone of inhibition at 50 µg/mL in the test on Erwinia was 21.5 mm; in the test on Xanthomonas oryzae, 22.2 mm; in the test on Xanthomonas axonopodis, 17.7 mm; with Bacillus subtilis, 30.5 mm; in the test with Ralstonia solanacearum, 19.3 mm. Also, the figures for the inhibition of growth at 200 µg/mL in the test on Rhizoctonia solani, in the test with Cytospora mali and in the test on Fusarium graminearum were 0%, 27% and 18%, respectively.
In the case of `CCn1cc(C(=O)O)c(=O)c2cc(F)c(N3CCN(C(=O)COc4ccc(C(C)(C)C)cc4)CC3)cc21`, the zone of inhibition at 50 µg/mL in the test with Erwinia turned out to be 8.52 mm; in the test on Xanthomonas oryzae it was 5.81 mm; in the test with Xanthomonas axonopodis, 6.41 mm; in the test on Bacillus subtilis it was 10.8 mm; with Ralstonia solanacearum, 10.9 mm. For the same compound, the inhibition of growth at 200 µg/mL came out at 53% with Rhizoctonia solani, 14% in the test with Cytospora mali and 28% in the test with Fusarium graminearum.
Take `CCn1cc(C(=O)O)c(=O)c2cc(F)c(N3CCN(C(=O)COc4ccc(F)cc4)CC3)cc21`: the zone of inhibition at 50 µg/mL in the test with Erwinia is 13.3 mm; in the test with Xanthomonas oryzae, 11 mm; with Xanthomonas axonopodis, 11.1 mm; with Bacillus subtilis, 13.9 mm; in the test with Ralstonia solanacearum, 3.31 mm. In addition, the inhibition of growth at 200 µg/mL is 52% in the test with Rhizoctonia solani, 12% in the test on Cytospora mali and 15% in the test with Fusarium graminearum.
With `CCn1cc(C(=O)O)c(=O)c2cc(F)c(N3CCN(C(=O)COc4ccccc4)CC3)cc21`, the zone of inhibition at 50 µg/mL was 13.8 mm in the test on Erwinia; 15.3 mm in the test on Xanthomonas oryzae; 15 mm in the test with Xanthomonas axonopodis; 17.3 mm in the test with Bacillus subtilis; 4.89 mm with Ralstonia solanacearum. The inhibition of growth at 200 µg/mL with Rhizoctonia solani turned out to be 30%; in the test with Cytospora mali, 8%; with Fusarium graminearum, 17%.
Consider `CCn1cc(C(=O)O)c(=O)c2cc(F)c(N3CCN(C(=O)c4ccc(Cl)cc4)CC3)cc21`, for which the zone of inhibition at 50 µg/mL was determined as 16.6 mm in the test with Erwinia; 17.7 mm with Xanthomonas oryzae; 12.9 mm in the test on Xanthomonas axonopodis; 18.5 mm in the test with Bacillus subtilis; 1.47 mm in the test with Ralstonia solanacearum. Further, the inhibition of growth at 200 µg/mL in the test on Rhizoctonia solani stood at 21%; in the test with Cytospora mali, 16%; in the test on Fusarium graminearum it was 27%.
